Laboratory results published in publication PMC3920459 (The Journal of organic chemistry, 2013).
Entries after “also recorded” stand apart in the source; their conditions may differ.

How the values were obtained:
[1] = test system: CEM, acute lymphoblastic leukemia; assay: IC50 determination using MTS, CEM; format: cell-based, human; settings: read-out: IC50 CEM, 48-hour
[2] = test system: IMR90, immortalized lung fibroblasts; assay: IC50 determination for adherent cells using SRB, IMR90; format: cell-based, human; settings: read-out: IC50 IMR90, 48-hour exposure, immortalized normal cell line
CA46, Burkitt’s lymphoma = assay: IC50 determination using MTS, CA46; format: cell-based, human; settings: read-out: IC50 CA46, 48-hour
[3] = test system: Jurkat, acute T-cell leukemia; assay: IC50 determination using MTS, Jurkat; format: cell-based, human; settings: read-out: IC50 Jurkat, 48-hour
BT549, breast carcinoma = assay: IC50 determination for adherent cells using SRB, BT549; format: cell-based, human; settings: for IC50: read-out: IC50 BT549, SRB
[4] = test system: Daudi, Burkitt’s lymphoma; assay: IC50 determination using MTS, Daudi; format: cell-based, human; settings: read-out: IC50 Daudi, 48-hour
HeLa, cervical carcinoma = assay: IC50 determination for adherent cells using SRB, HeLa; format: cell-based, human; settings: read-out: IC50 HeLa, 48-hour exposure
[5] = test system: A549, non-small cell lung carcinoma; assay: IC50 determination for adherent cells using SRB, A549; format: cell-based, human; settings: read-out: IC50 A549, 48-hour exposure
[6] = test system: human cell lines U-937, HeLa, A549, BT549, IMR90; assay: 48-hour cell death panel; format: cell-based; settings: for activity against the cell lines of Table 3 (in words): 48-hour exposure, concentrations up to 10 μM
Method in brief: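 Adherent lines seeded at 5,000 (HeLa) or 2,000 (A549, BT549, IMR90) cells/well and attached 2–3 h, in RPMI-1640 or, for IMR90, EMEM, each with 10% FBS. Test compound at 1 nM–10 μM on a half-log scale, in triplicate with 1% DMSO final, for 48 h continuous at 37 °C and 5% CO2. Cells fixed in cold 10% TCA and stained with SRB; dye read at 510 nm. IC50 from ≥3 independent experiments.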

U-937, lymphoma = assay: IC50 determination for non-adherent cells using MTS, U-937; format: cell-based, human; settings: for IC50: read-out: IC50 U-937, MTS
[7] = test system: HL-60, acute promyelocytic leukemia; assay: IC50 determination using MTS, HL-60; format: cell-based, human; settings: read-out: IC50 HL-60, 48-hour
U-937 cells [8] = assay: Cell cycle arrest in thymidine-synchronized cells; format: cell-based, human; settings: synchronized U-937 cells, 16 hours
[9] = test system: tubulin dynamics in HeLa cells; assay: Tubulin confocal microscopy; format: cell-based, human; settings: 16 hours
U-937 cells [10] = assay: Apoptosis with Annexin V-FITC and propidium iodide; format: cell-based, human; settings: 21 hours; 4× and 6× the 48-hour IC50
U-937 cells [11] = assay: Western blot analysis of procaspase-3 and PARP-1 cleavage; format: cell-based, human; settings: 24 hours; 2×, 4×, 6× the 48-hour IC50
human erythrocytes = assay: Hemolysis assay using human erythrocytes; format: cell-based
[12] = test system: multiple tumor cell lines; settings: cited from earlier work
[13] = mice, in vivo; cited from earlier work
anthropods = settings: cited from earlier work
[14] = test system: glycogen synthase kinase-3β; settings: cited from earlier work
cells = settings: cited from earlier work

Compound	IC50 [1] [µM]	IC50 [2] [µM]	IC50 (CA46, Burkitt’s lymphoma) [µM]	IC50 [3] [µM]	IC50 (BT549, breast carcinoma; 48-hour exposure) [µM]	IC50 [4] [µM]	IC50 (HeLa, cervical carcinoma) [µM]	IC50 [5] [µM]	activity against the cell lines of Table 3 (in words) [6]	IC50 (U-937, lymphoma; 48-hour exposure) [µM]	IC50 [7] [µM]	further results
CN1C(=O)N[C@@]2(O)[C@@H]3NC(=O)c4ccc(Br)n4[C@@H]3C[C@@]12O [(−)-3, (−)-agelastatin C]	2.1 ± 1.3	> 10	> 10	5.31 ± 0.35	> 10	7.2 ± 2.9	> 10	> 10	no activity; also recorded: completely abolishes activity	> 10	> 10	
O=C1N[C@H]2[C@@H]3NC(=O)c4ccc(Br)n4[C@@H]3C[C@@]2(O)N1 [(−)-4, (−)-agelastatin D]	0.074 ± 0.025	2.75 ± 0.6	0.46 ± 0.24	0.21 ± 0.063	0.631 ± 0.082	0.202 ± 0.015	1 ± 0.2	0.92 ± 0.16		0.24 ± 0.033	0.54 ± 0.12	activity against BT549 cells (in words) (BT549, breast carcinoma; 48-hour exposure): modest activity; cell cycle arrest (U-937 cells [8]): dose-dependent G2/M cell cycle arrest; tubulin fluorescence (tubulin dynamics within cells) [9]: no change in tubulin fluorescence; phosphatidylserine exposure / PI inclusion (apoptosis) (U-937 cells [10]): induced dose-dependent apoptosis; activity against U-937 cells (in words) (U-937, lymphoma; 48-hour exposure): reasonable activity; activation of procaspase-3 to caspase-3 and cleavage of PARP-1 (U-937 cells [11]): induced dose-dependent activation of procaspase-3 to active caspase-3, and cleavage of PARP-1
CC(=O)O[C@H]1C(=O)[C@@]2(C)[C@H]([C@H](OC(=O)c3ccccc3)[C@]3(O)C[C@H](OC(=O)[C@H](O)[C@@H](NC(=O)c4ccccc4)c4ccccc4)C(C)=C1C3(C)C)[C@]1(OC(C)=O)CO[C@@H]1C[C@@H]2O [Taxol, reference compound]												tubulin fluorescence (tubulin dynamics within cells) [9]: heightened
O=C1N[C@H]2[C@@H]3NC(=O)c4cc(Br)c(Br)n4[C@@H]3C[C@@]2(O)N1 [(−)-6, (−)-agelastatin F]	> 10	> 10	> 10	> 10	> 10	> 10	> 10	> 10	no activity	> 10	> 10	
(−)-di-epi-agelastatin C [(−)-52]		> 10			> 10		> 10	> 10	none	> 10		
CO[C@@]12C[C@@H]3[C@@H](NC(=O)c4ccc(Br)n43)[C@@H]1NC(=O)N2C [(−)-5, (−)-agelastatin E]	0.83 ± 0.37	> 10	2.45 ± 0.95	1.5 ± 0.33	6.9 ± 2.5	1.41 ± 0.53	8.6 ± 0.81	> 10	weak activity	2.56 ± 0.13	4.6 ± 3.6	reduction in anticancer potency relative to (−)-agelastatin A (1) ([6]; comparison of 48-hour IC50 values): > 10 fold
COC1NC(=O)c2ccc(Br)n2C1Cc1c[nH]c(=O)n1C (single isomer, unassigned; (+)) [(+)-39, (+)-O-methyl-pre-agelastatin A]		> 10			> 10		> 10	> 10	none	> 10		
(−)-agelastatin B [(−)-2]	0.29 ± 0.2	> 10	1.07 ± 0.42	0.75 ± 0.44	4.8 ± 1.1	0.46 ± 0.28	4.8 ± 1.2	> 10	weak activity	1.06 ± 0.16	2.4 ± 1	
(−)-dehydroagelastatin A [(−)-51]		> 10			> 10		> 10	> 10	none	> 10		
CN1C(=O)N[C@H]2[C@@H]3NC(=O)c4ccc(Br)n4[C@@H]3C[C@]21O [(−)-1, (−)-agelastatin A]	0.02 ± 0.002	1.11 ± 0.35	0.187 ± 0.071	0.074 ± 0.007	0.278 ± 0.076	0.02 ± 0.003	0.708 ± 0.09	1.05 ± 0.14	highest potency in all cell lines tested	0.067 ± 0.003	0.138 ± 0.066	concentration without effect on normal red blood cells (human erythrocytes; hemolysis after 2 h): > 333 µM; hemolytic activity (nonspecific hemolysis of red blood cells) (human erythrocytes; tested at 333 μM, 2 h): none; anti-neoplastic activity against multiple tumor cell lines [12]: modest anti-neoplastic activity; enhanced activity in BT549 relative to the other cell lines (BT549, breast carcinoma; 48-hour IC50 comparison): 4 ×; penetration into CNS compartments [13]: able to penetrate into CNS compartments; cell cycle arrest (U-937 cells [8]): dose-dependent G2/M cell cycle arrest; tubulin fluorescence (tubulin dynamics within cells) [9]: no change in tubulin fluorescence; toxicity towards anthropods (anthropods): exhibits toxicity; phosphatidylserine exposure / PI inclusion (apoptosis) (U-937 cells [10]): induced dose-dependent apoptosis; inhibition of glycogen synthase kinase-3β [14]: moderately inhibits; enhanced activity in U-937 relative to the other cell lines (U-937, lymphoma; 48-hour IC50 comparison): 20 ×; cell cycle arrest (cells): arrest in the G2/M-phase of the cell cycle; activation of procaspase-3 to caspase-3 and cleavage of PARP-1 (U-937 cells [11]): induced dose-dependent activation of procaspase-3 to active caspase-3, and cleavage of PARP-1
(−)-O-methyl-di-epi-agelastatin A [(−)-50]		> 10			> 10		> 10	> 10	none	> 10		
COC1NC(=O)c2ccc(Br)n2C1Cc1c[nH]c(=O)[nH]1 (single isomer, unassigned; (+)) [(+)-53, (+)-O-methyl-pre-agelastatin D]		> 10			> 10		> 10	> 10	none	> 10		
